# Results published in ChEMBL document CHEMBL1129062, “6- and 7-substituted 2-[2'-(dimethylamino)ethyl]-1,2-dihydro-3H-dibenz[de,h] isoquinoline-1,3-diones: synthesis, nucleophilic displacements, antitumor activity, and quantitative structure-activity relationships” (J Med Chem, 1996).
# Legend:
# A549 = assay: Tested against A549 lung carcinoma in the sulforhodamine B assay.; type: functional, cell-based; conditions: Homo sapiens
# Method in brief: (§1)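 Sulforhodamine B assay. Cells plated at 50 000/well; drug added on day 2 at 10^1–10^-5 μg/mL in half-log steps from DMSO stock diluted in PBS, final DMSO ≤0.1%. After 8-day exposure at 37 °C, cells fixed with TCA at 4 °C for 1 h and stained 30 min with 0.4% SRB. Dye solubilized in 10 mM Tris and OD read at 564 nm. Six wells per concentration; IC50 averaged.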
# UACC-375 = assay: Inhibitory activity against […] cell line; type: functional, cell-based; conditions: Homo sapiens
# L1210 [1] = assay: Inhibitory activity against sensitive L1210 cell lines; type: functional, cell-based; conditions: Mus musculus
# L1210 [2] = assay: Inhibitory activity against resistant murine leukemia L1210 cell lines.; type: functional, cell-based; conditions: Mus musculus
# MCF7 [3] = assay: Tested against […] breast carcinoma (doxorubicin resistant) cell line in the sulforhodamine B assay.; type: functional, cell-based; conditions: Homo sapiens; method in brief: as §1
# MCF7 [4] = assay: Tested against […] breast carcinoma (mitoxantrone resistant)cell line in the sulforhodamine B assay.; type: functional, cell-based; conditions: Homo sapiens; method in brief: as §1
# OVCAR-3 = assay: Inhibitory activity against OVCAR-3 cell line; type: functional, cell-based; conditions: Homo sapiens
# Rattus norvegicus = organism: Rattus norvegicus; assay: Cardiotoxicity by a neonatal rat heart myocyte assay; type: toxicity
# Method in brief: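 Neonatal rat heart myocytes exposed to drug for 1 h. Read-out is the ATP/protein ratio relative to untreated control myocytes. IC50 is the 1-h concentration that reduces this ratio to 50% of control.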
# Tumor cell line = assay: An average for IC50 values in the two solid tumor cell lines.; type: functional, cell-based
# WiDr [5] = assay: Tested against WiDr colon carcinoma (resistant) in the sulforhodamine B assay.; type: functional, cell-based; conditions: Homo sapiens; method in brief: as §1
# WiDr [6] = assay: Tested against WiDr colon (sensitive) in the sulforhodamine B assay.; type: functional, cell-based; conditions: Homo sapiens; method in brief: as §1
# [7] = Toxicity ratio determined by the quotient of IC50 values in the myocytes divided by the average value in the three tumor lines.; type: functional
# Method in brief: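 Ratio is the myocyte cardiotoxicity IC50 (1-h exposure, ATP/protein ratio versus untreated myocytes) divided by the mean IC50 in sensitive L1210 and the two human tumor lines, measured with continuous exposure.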
# [8] = An average for IC50 values in the two solid tumor cell lines and sensitive L1210 leukemia cell line.; type: functional, cell-based
# MCF7 [9] = assay: Tested against […] breast carcinoma (sensitive) cell line in the sulforhodamine B assay.; type: functional, cell-based; conditions: Homo sapiens; method in brief: as §1
# WiDr [10] = assay: Compound tested against WiDr colon carcinoma (resistant) in the sulforhodamine B assay.; type: functional, cell-based; conditions: Homo sapiens; method in brief: as §1
SMILES,IC50 (A549) [nM],IC50 (UACC-375) [nM],IC50 (L1210 [1]) [nM],IC50 (L1210 [2]) [nM],IC50 (MCF7 [3]) [nM],IC50 (MCF7 [4]) [nM],IC50 (OVCAR-3) [nM],Activity (Rattus norvegicus),IC50 (Tumor cell line) [nM],IC50 (WiDr [5]) [nM],IC50 (WiDr [6]) [nM],Toxicity ratio [7],IC50 [8] [nM],IC50 (MCF7 [9]) [nM],IC50 (Rattus norvegicus) [nM],IC50 (WiDr [10]) [nM]
CN(C)CCN1C(=O)c2ccc(N(C)C)c3cc4ccccc4c(c23)C1=O,23,101,23,96,130,79,503,46600,302,130,90,223,209,68,,
CC(=O)Nc1ccc2c3c(c4ccccc4cc13)C(=O)N(CCN(C)C)C2=O,,7290,486,729,,,6080,,6680,,,2.8,4620,,12900,
CN(C)CCN1C(=O)c2cccc3c(O)c4ccccc4c(c23)C1=O,,6130,472,212,,,1180,,3660,,,>9,2590,,> 24100,
CN(C)CCN1C(=O)c2ccc(Cl)c3cc4c(Cl)cccc4c(c23)C1=O,,472,472,590,,,945,,709,,,>37,630,,> 23600,
CN(C)CCN1C(=O)c2ccc(NCCO)c3cc4ccccc4c(c23)C1=O,,48,6,48,,,19,,34,,,50,24,,1210,
CCSc1ccc2c3c(c4ccccc4cc13)C(=O)N(CCN(C)C)C2=O,4.5,97,6,4.8,75,33,19,,58,110,,189,41,20,7740,
CCc1ccc2c3c(c4ccccc4cc13)C(=O)N(CCN(C)C)C2=O,,522,183,235,,,522,,522,,,19,409,,7830,
CC(=O)Nc1c2ccccc2c2c3c(cccc13)C(=O)N(CCN(C)C)C2=O,,730,487,487,,,730,,730,,,>36,649,,> 23600,
CN(C)CCNc1c2ccccc2c2c3c(cccc13)C(=O)N(CCN(C)C)C2=O,,839,524,524,,,2880,,1860,,,205,1420,,291000,
CNCCN1C(=O)c2ccc(OC)c3cc4ccccc4c(c23)C1=O,,2160,41,27,,,540,,1350,,,8.9,913,,8100,
CN(C)CCN1C(=O)c2ccc(O)c3cc4ccccc4c(c23)C1=O,,3130,217,145,,,723,,1930,,,>18,1360,,> 24100,
CN(C)CCNc1ccc2c3c(c4cccc(Cl)c4cc13)C(=O)N(CCN(C)C)C2=O,,29,2.9,6.8,,,176,,103,,,47,69,,3230,
CN(C)CCN1C(=O)c2cccc3c(N)c4ccccc4c(c23)C1=O,7,15,5.4,6.8,71,80,12,,14,,18,181,10.8,20,1950,100
Cc1c2ccccc2c2c3c(cccc13)C(=O)N(CCN(C)C)C2=O,,42,34,70,,,28,,35,,,49,35,,1680,
CN(C)CCN1C(=O)c2cccc3c(Cl)c4ccccc4c(c23)C1=O,,514,154,206,,,386,,450,,,31,351,,10800,
CN(C)CCN1C(=O)c2ccc(S(C)(=O)=O)c3cc4ccccc4c(c23)C1=O,,93,35,35,,,93,,93,,,32,73,,2320,
CSc1c2ccccc2c2c3c(cccc13)C(=O)N(CCN(C)C)C2=O,,1380,6250,1220,,,750,,1060,,,>18,2790,,> 50000,
CSc1ccc2c3c(c4ccccc4cc13)C(=O)N(CCN(C)C)C2=O,4.2,20,0.37,0.52,12,44,8.7,,14,64,12,310,9.7,10,3000,
CCOc1c2ccccc2c2c3c(cccc13)C(=O)N(CCN(C)C)C2=O,56,225,63,50,200,110,175,,200,33,170,34,154,23,5300,
CNCCN1C(=O)c2ccc(Cl)c3cc4ccccc4c(c23)C1=O,,5330,53,53,,,267,,2800,,,4,1880,,7600,
COc1c2ccccc2c2c3c(cccc13)C(=O)N(CCN(C)C)C2=O,91,156,117,109,180,270,130,,143,260,180,194,134,150,26000,
CN(C)CCN1C(=O)c2ccc(N)c3cc4ccccc4c(c23)C1=O,,,,,,,,,109,,,20,74,,1490,
CCCOc1ccc2c3c(c4ccccc4cc13)C(=O)N(CCN(C)C)C2=O,19,485,17,49,170,110,364,,425,270,110,27,289,80,7760,
